{"source": "ChEMBL document CHEMBL2331456", "about": "“Isobutylhydroxyamides from the pericarp of Nepalese Zanthoxylum armatum inhibit NF1-defective tumor cell line growth” (J Nat Prod, 2013)", "key": {"[1]": {"test": "Growth inhibition of mouse Nf1-/-;Trp53-/- KR158 cells assessed as green luminescence at 2 ug/ml after 2 days", "format": "functional", "settings": "KR158, 48 h, read-out: GI", "summary_of_the_method": "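KR158 Nf1−/−;Trp53−/− astrocytoma cells carry a human E2F1-promoter luciferase that gives green luminescence only in actively dividing cells. Cells were seeded at 1000 cells/well, and compounds were added after ≥4 h attachment. Green luminescence was read with ChromoGlo reagent after 2 d. Growth inhibition compares treated cells with vehicle-treated cells, both in growth media.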"}, "[2]": {"test": "Cytotoxicity against mouse Nf1-/-;Trp53-/- KR158 cells assessed as cell viability at 2 ug/ml after 2 days by red luminescence assay relative to control", "format": "cell-based", "settings": "read-out: Activity", "summary_of_the_method": "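Nf1−/−;Trp53−/− KR158 mouse astrocytoma cells carry a CMV-promoter luciferase that gives red luminescence in all living cells. Cells were plated at 1000 cells/well and allowed to attach (≥4 h), then compounds were added. Luminescence was read with ChromoGlo reagent 2 d later. Loss of viability compares treated cells in growth media with […].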"}, "NCI60": {"tested_on": "NCI60", "test": "Cytotoxicity against human NCI60 cells at 10 uM", "format": "functional, cell-based"}}, "note": "Calls of active or inactive are those of the source. The rule behind the calls is not given here.", "data": [{"smiles": "C/C=C/C=C/C=C/CC/C=C/C(=O)NCC(C)(C)O", "values": [{"measurement": "inhibition of growth at 2 µg/mL", "setting": "[1]", "value": 65, "unit": "%"}, {"measurement": "viability at 48 h, 2 ug/ml", "setting": "[2]", "value": 56, "unit": "%"}]}, {"smiles": "CC(C)(O)CNC(=O)/C=C/CCC(=O)O", "note": "[TIMURAMIDE D]", "values": [{"measurement": "inhibition of growth at 2 µg/mL", "setting": "[1]", "value": 42, "unit": "%"}, {"measurement": "viability at 48 h, 2 ug/ml", "setting": "[2]", "value": 70, "unit": "%"}, {"measurement": "Activity", "setting": "NCI60", "value": "inactive"}]}, {"smiles": "C[C@@H](O)[C@H](O)/C=C/C=C\\CC/C=C/C(=O)NCC(C)(C)O", "values": [{"measurement": "inhibition of growth at 2 µg/mL", "setting": "[1]", "value": 56, "unit": "%"}, {"measurement": "viability at 48 h, 2 ug/ml", "setting": "[2]", "value": 66, "unit": "%"}]}, {"smiles": "C[C@H]1C=C[C@@H](/C=C/CC/C=C/C(=O)NCC(C)(C)O)OO1", "note": "[TIMURAMIDE B]", "values": [{"measurement": "inhibition of growth at 2 µg/mL", "setting": "[1]", "value": 13, "unit": "%"}, {"measurement": "viability at 48 h, 2 ug/ml", "setting": "[2]", "value": 65, "unit": "%"}]}, {"smiles": "CC(C)(O)CNC(=O)/C=C/CC/C=C\\C=C\\C(=O)O", "note": "[TIMURAMIDE C]", "values": [{"measurement": "inhibition of growth at 2 µg/mL", "setting": "[1]", "value": 47, "unit": "%"}, {"measurement": "viability at 48 h, 2 ug/ml", "setting": "[2]", "value": 66, "unit": "%"}, {"measurement": "Activity", "setting": "NCI60", "value": "inactive"}]}, {"smiles": "C[C@H](O)[C@H](O)/C=C/C=C\\CC/C=C/C(=O)NCC(C)(C)O", "values": [{"measurement": "inhibition of growth at 2 µg/mL", "setting": "[1]", "value": 31, "unit": "%"}, {"measurement": "viability at 48 h, 2 ug/ml", "setting": "[2]", "value": 79, "unit": "%"}]}, {"smiles": "CC(=O)/C=C/C=C/C(O)CC/C=C/C(=O)NCC(C)(C)O", "note": "(stereo not drawn)", "values": [{"measurement": "inhibition of growth at 2 µg/mL", "setting": "[1]", "value": 52, "unit": "%"}, {"measurement": "viability at 48 h, 2 ug/ml", "setting": "[2]", "value": 75, "unit": "%"}]}, {"smiles": "C/C=C/C=C/C=C\\CC/C=C/C(=O)NCC(C)(C)O", "values": [{"measurement": "inhibition of growth at 2 µg/mL", "setting": "[1]", "value": 53, "unit": "%"}, {"measurement": "viability at 48 h, 2 ug/ml", "setting": "[2]", "value": 106, "unit": "%"}]}, {"smiles": "CC(O)/C=C/C=C/C(O)CC/C=C/C(=O)NCC(C)(C)O", "note": "(stereo not drawn)", "values": [{"measurement": "inhibition of growth at 2 µg/mL", "setting": "[1]", "value": 41, "unit": "%"}, {"measurement": "viability at 48 h, 2 ug/ml", "setting": "[2]", "value": 67, "unit": "%"}]}, {"smiles": "C[C@H]1C=C[C@@H](/C=C\\CC/C=C/C(=O)NCC(C)(C)O)OO1", "note": "[TIMURAMIDE A]", "values": [{"measurement": "inhibition of growth at 2 µg/mL", "setting": "[1]", "value": 38, "unit": "%"}, {"measurement": "viability at 48 h, 2 ug/ml", "setting": "[2]", "value": 97, "unit": "%"}, {"measurement": "Activity", "setting": "NCI60", "value": "inactive"}]}]}
